What was measured:
[1] = test system: TNF-α secretion by LPS-stimulated THP-1 cells; assay: TNF-α secretion assay in LPS-stimulated THP-1 cells; type: cell-based, human; conditions: for Suppression of TNF-α secretion (in words): 50 μg/ml, Figure 2; for inhibition at 100 µg/mL: Homo sapiens, THP-1, read-out: % Inhibition of TNF-α secretion
How it was run: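 THP-1 cells (RPMI-1640 with 0.05 mM 2-mercaptoethanol, 2 mM glutamine, 10% FBS) plated in log phase at 4 × 10^5/well. After 24 h, 50 nM PMA is added with test compound; after 24 h more, medium is replaced with compound-only medium. After 24 h, LPS 10 μg/ml is added, supernatants taken at 2 h, and human TNF-α measured by ELISA against the kit standard curve. Run in triplicate; % inhibition.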

[2] = test system: IκB kinase (IKK); conditions: kinase selectivity screening; cited from earlier work
[3] = test system: PRAK (p38-regulated/activated kinase); conditions: kinase selectivity screening; cited from earlier work
[4] = test system: MAPKAP-K3 (MAPK-activated protein kinase 3); conditions: kinase selectivity screening; cited from earlier work
[5] = test system: DYRK1A (dual-specificity tyrosine-phosphorylated and regulated kinase 1A); conditions: kinase selectivity screening; cited from earlier work
[6] = test system: Aurora B; conditions: kinase selectivity screening; cited from earlier work
[7] = test system: LITAF; assay: Western blot of LITAF expression in cells; type: cell-based; conditions: Figure 6
[8] = test system: LPS-induced lethality in mice; assay: LPS-induced endotoxic shock model; type: in vivo; conditions: for Protection from lethal dose of LPS (mortality/morbidity): 40 mg/kg ip pretreatment, 24 h observation
How it was run: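 C57 mice (8–12 weeks, 20–25 g, n = 8) get test compound i.p., then immediately a lethal i.p. LPS challenge. D-galactosamine (40 μg/g, as 4 μg/μL in DMSO) and E. coli LPS (0.25 μg/mouse, in 0.1 mL PBS with 1% BSA) are injected i.p. Controls get DMSO, then LPS. Mortality and morbidity are checked hourly for 24 h.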

[9] = test system: THP-1 cells; assay: Cytotoxicity; type: cell-based, human; conditions: at concentrations active in the TNF-α secretion assay
[10] = test system: TNF-α release from NIH3T3 cells; conditions: cited from earlier work
[11] = test system: TNF-α release in mice; conditions: cited from earlier work
[12] = Solubility; type: physicochemical
[13] = Chemical stability in aqueous buffer; type: physicochemical
[14] = Mouse plasma stability; type: in vitro ADME
[15] = test system: Caco-2; assay: Caco-2 permeability; type: in vitro ADME
[16] = Preliminary pharmacokinetic evaluation; type: in vivo, mice; conditions: for half-life: mouse, in vivo

With `COC1=CC(=O)O[C@@H](/C=C/c2ccc3c(c2)OCO3)C1` [Compound 4, methysticin] the “Suppression of TNF-α secretion (in words)” value (“Suppression … (in words)” for short) [1] was “essentially inactive”, the “Suppression … (in words)” value ([1]; listed as methysticin) was “inactivity” and the inhibition at 100 µg/mL [1] was 43%.

In the case of `COc1ccc(C=CC(=O)c2c(O)cc(OC)cc2OC)cc1` [Compound 8, flavokavain A], the “Inhibition of IKK” value [2] is listed as “inhibits”, the “Inhibition of PRAK” value [3] is listed as “inhibits” and the “Inhibition of MAPKAP-K3” value [4] is listed as “inhibits”. The “Inhibition of DYRK1A” value [5] was “inhibits” and the “Inhibition of Aurora B” value [6] was “inhibits”.

Compound `COC1=CC(=O)OC(c2ccc(-c3ccccc3)cc2)C1` (stereo not drawn) [Compound 15, 6-(Biphenyl-4-yl)-4-methoxy-5,6-dihydro-2H-pyran-2-one] has an inhibition at 100 µg/mL [1] of -9%.

For `COC(=O)/C=C(\CC(O)c1ccc(-c2ccccc2)cc1)OC` (stereo not drawn) [Compound 16, (E)-Methyl 5-(biphenyl-4-yl)-5-hydroxy-3-methoxypent-2-enoate], the “Suppression of TNF-α secretion” value [1] was at least 50%, the “Dose response of TNF-α secretion suppression” value ([1]; Figure 5) was “dose-responsive manner” and the inhibition at 100 µg/mL [1] was 58%. The LITAF expression [7] was “nearly ablated LITAF expression”.

With `COC1=CC(=O)O[C@@H](CCc2ccc3c(c2)OCO3)C1` [Compound 3, dihydromethysticin] the “Suppression … (in words)” value [1] was “essentially inactive”, the “Suppression … (in words)” value ([1]; listed as dihydromethysticin) was “inactivity” and the inhibition at 100 µg/mL [1] was 37%.

For `COC1=CC(=O)O[C@@H](CCc2ccccc2)C1` [Compound 2, dihydrokavain], the “Suppression … (in words)” value [1] was “reproducibly active”, the “% Inhibition of TNF-α secretion” value ([1]; LPS-treated THP-1 cells, 100 μg/ml, replicates in parentheses) was 95 (3) % and the “Survival rate at 24 h” value ([8]; 40 mg/Kg ip pretreatment) was 30%. For the same compound, the “Delay in time of death compared to vehicle treated animals” value ([8]; 40 mg/Kg ip, animals that died) was “about a two hour delay”, the “Protection from lethal dose of LPS (mortality/morbidity)” value (“Protection … (mortality/morbidity)” for short) [8] was “only partially protected” and the Cytotoxicity [9] was “did not show any cytotoxicity”. The “Inhibition of TNF-α release (in words)” value [10] was “lower activity” and the “Inhibition of TNF-α release in mice (in words)” value [11] was “most potent inhibitor”.

With `COC1=CC(=O)O[C@@H](/C=C/c2ccccc2)C1` [Compound 1, kavain] the “Suppression … (in words)” value [1] was “reproducibly active”, the inhibition at 100 µg/mL [1] was 98% and the LITAF expression [7] was “evidently do not”. The “Protection … (mortality/morbidity)” value [8] was “no mortality or overt morbidity observed for at least 24 hours”, the solubility ([12]; PBS buffer, pH 7, aqueous buffer) was over 500 µM and the “Solubility (in words)” value ([12]; pH 7) was “highly soluble”. The “Chemical stability (in words)” value ([13]; aqueous buffer) was “good chemical stability”, the “Chemical Stability, degradation” value ([13]; at 1 hr, pH=7) was <10% degradation at 1 hr, pH=7 and the “Mouse plasma stability, remaining” value ([14]; at 2h, 5 μM dose) was 99% remaining at 2h (5 μM dose). The “Stability in plasma (in words)” value ([14]; mouse plasma) was “good chemical stability”, the “Caco-2 permeability, Papp(B→A)/Papp(A→B)” value [15] was “Papp(B→A)/Papp(A→B)=0.7” and the “Cell permeability (in words)” value ([15]; Caco-2 assay) was “high level of cell permeability”. For the same compound, the “Clearance (in words)” value ([16]; following dosing, mice) was “rapidly cleared”, the half-life ([16]; iv, 1 mg/kg) was under 15 min and the half-life ([16]; po, 10 mg/kg) was under 40 min. The Cytotoxicity [9] was “did not show any cytotoxicity”.

In the case of `COc1cc2c(cc1O)CC[n+]1cc3c(OC)c(OC)ccc3cc1-2.[I-]` [Jatrorrhizine iodide], the “Protection … (mortality/morbidity)” value [8] is reported as “render mice immune to endotoxic shock-mediated death” and the “Health of surviving animals” value ([8]; 40 mg/kg ip, after 24h) is reported as “poor health”.

— paper PMC2754715 (Chemical biology & drug design, 2009)
